# Rev-RRE block = disrupts HIV-1 Rev binding to RRE RNA; Rev peptide-RRE RNA binding, FRET; inhibition, % at 8 µM; actives 0.79% (n = 97,000); AID 704; P05866;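 active = inhibition above the screen-wide mean plus 3 SD, cut at about 35% in these data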;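 also: 0% = median DMSO wells and 100% = median Neomycin B control wells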
#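 Probe or stimulus: fluorescein-Rev peptide as binding partner; assay system: Cy5-tagged RRE RNA duplex with fluorescein-tagged Rev peptide; timing: 5 min compound–RNA preincubation, then 15 min with peptide, 25 °C; medium: HEPES pH 7.5 buffer with KCl, MgCl2, NaCl and EDTA; signal: fluorescein-to-Cy5 FRET, 480 nm excitation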
# Mac1 fbg enh = increases human CD11b/CD18 adhesion to fibrinogen | P05107+P11215 | K562 CD11b/CD18 adhesion to fibrinogen, ATPlite luminescence | activation, % at 10 µM | actives 0.07% (n = 93,000) | AID 1499;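 active = 10 µM primary screen giving 50% or more activity, confirmed by 40% or more on retest at that dose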
# Target sequence (P05107 whole entry, looked up, other chains not shown): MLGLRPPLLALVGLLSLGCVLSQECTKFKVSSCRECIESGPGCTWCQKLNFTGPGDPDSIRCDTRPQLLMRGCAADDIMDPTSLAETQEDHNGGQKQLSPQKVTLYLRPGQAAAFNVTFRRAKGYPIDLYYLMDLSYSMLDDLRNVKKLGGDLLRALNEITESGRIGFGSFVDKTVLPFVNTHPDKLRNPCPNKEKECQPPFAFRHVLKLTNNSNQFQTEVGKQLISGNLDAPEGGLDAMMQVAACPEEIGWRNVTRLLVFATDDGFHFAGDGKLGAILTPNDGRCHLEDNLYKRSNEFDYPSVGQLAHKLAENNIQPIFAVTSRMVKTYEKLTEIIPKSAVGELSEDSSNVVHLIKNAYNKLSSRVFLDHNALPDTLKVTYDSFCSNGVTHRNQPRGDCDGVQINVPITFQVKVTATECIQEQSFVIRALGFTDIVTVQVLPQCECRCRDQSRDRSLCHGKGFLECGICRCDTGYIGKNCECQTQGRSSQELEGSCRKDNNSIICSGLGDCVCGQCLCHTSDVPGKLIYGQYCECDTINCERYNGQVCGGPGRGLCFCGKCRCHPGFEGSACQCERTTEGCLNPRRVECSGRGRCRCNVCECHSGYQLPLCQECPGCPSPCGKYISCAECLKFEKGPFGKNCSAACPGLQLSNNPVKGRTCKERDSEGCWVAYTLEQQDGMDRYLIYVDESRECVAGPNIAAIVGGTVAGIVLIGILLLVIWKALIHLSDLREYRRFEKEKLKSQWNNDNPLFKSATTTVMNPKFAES
# CD11b adhes inh = blocks human CD11b/CD18 adhesion to fibrinogen; inhibition, % at 10 µM; AID 1497; K562 CD11b/CD18 adhesion to fibrinogen, ATPlite luminescence; Mn2+ added to activate the integrin; actives 0.54% (n = 93,000);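 active = primary inhibition of 50% or more at 10 µM, then 40% or more on retest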
# sEH inh = inhibitors of human soluble epoxide hydrolase. P34913. recombinant human sEH enzymatic activity assay. inhibition, % at 2 µM. actives 0.34% (n = 91,000). AID 707; in the data active = inhibition above about 80%
# Smad3 FoxH1 inh = blocks human Smad3 binding to FoxH1 peptide; actives 0.29% (n = 88,000); TR-FRET Smad3/Dy647-FoxH1 peptide binding, europium anti-His; inhibition, % at 25 µM; P84022;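 active = compounds that reduce the energy-transfer binding signal between the protein and its labelled peptide by more than half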;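 also: 0% = Smad3 plus labelled peptide maximal FRET and 100% = peptide-only background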
# sEH activator = activators of human soluble epoxide hydrolase | P34913 | purified human sEH enzymatic activity, activator screen | activation, % at 2 µM | actives 0.04% (n = 91,000); in the data active = activation above about 37%
# * = called active by the depositor; / = not tested or not shown; [ ] = another dose, or the depositor's remark. Hits are enriched below; roughly 1.6% of the tested compounds scored in any of these assays.
SMILES,Rev-RRE block,Mac1 fbg enh,CD11b adhes inh,sEH inh,Smad3 FoxH1 inh,sEH activator
O=C1c2ccccc2[C@@H]([C@H]2c3ccccc3C(=O)c3cc(Br)ccc32)c2ccc(Br)cc21,/,/,/,/,-12,/
COc1ccccc1NS(=O)(=O)c1cc([N+](=O)[O-])ccc1N/N=C/c1sc(N2CCOCC2)nc1-c1ccccc1,/,63,14,/,/,/
CCOC(=O)[C@@H]1CCNC[C@@H]1c1ccccc1,141*[fluorescence artefact?],0,-7,/,-10,/
O=C(O)c1cc(C(=O)C(=O)c2cc(C(=O)O)c(O)c3ccccc23)c2ccccc2c1O,/,/,/,/,39,/
O=S(=O)(/C=C/c1ccccc1)N1CCN(c2cccc(Cl)c2)CC1,3,9,4,-38,-15,38*
Cc1nc2sccc2c(=O)n1-c1cccc(Cl)c1,0,-2,2,-5,/,7
O=C(NCc1ccco1)c1ccccc1NS(=O)(=O)c1ccc(Cl)s1,0,-8,98*,-6,14,8
O=c1[nH]c2cc3c(cc2cc1C(c1nnnn1Cc1ccccc1)N1CCN2CCCC2C1)OCCO3 (configuration not stated),16,58,0,4,-6,-6
COCCn1c(C)cc(C(=O)COC(=O)c2n[nH]c3ccccc23)c1C,/,-6,53*,/,12,/
Cc1ccc(/C(C#N)=C\c2cn(C)c3ccccc23)cc1,19,1,7,-2,0,5
CC(C)CN=C(N)N=C(N)N,/,/,/,/,4,/
CCCCN1C(=O)C2C3C=CC(C2C1=O)C1C2C(=O)N(CCCC)C(=O)C2C31 (configuration not stated),/,1,-5,/,/,/
CS(=O)(=O)N1CCC(C(=O)N2CCc3ccccc3C2)CC1,8,-7,-1,-39,-2,39*
Cn1nc(-c2ccccc2)c2nc3ccccc3nc21,92*[fluorescence artefact?],0,-2,-12,2,11
CC(Sc1nnc(-c2ccccc2)c(-c2ccccc2)n1)C(=O)N1CCc2ccccc21 (configuration not stated),/,-4,6,/,/,/
O=[N+]([O-])c1ccc(NC(=S)NCCc2ccc(F)cc2)cc1,/,-10,97,/,/,/
O=[N+]([O-])c1ccc(S(=O)(=O)Cc2ccccc2)c2nonc12,/,/,/,/,4,/
CCOC(=O)CSc1nc2ccccc2c(=O)n1CC1CCCC1,18,/,/,3,4,-3
O=C(COc1ccc(Cl)cc1Cl)Nc1ccccn1,-3,-10,99*,-6,7,9
Cc1cc(N2CCCC(C(=O)Nc3ccc4c(c3)CCC4)C2)n2ncnc2n1 (configuration not stated),5,1,-24,82*,-2,-82
CCOC(=O)/C(C#N)=C/c1ccc(N2CCN(C)CC2)cc1,/,0,15,/,/,/
COc1ccccc1NC(=O)Cc1nn(C)c(=O)c2ccccc12,5,-3,64*,3,16,0
O=C1c2ccccc2C(=O)c2c(Nc3cc4c5c(ccc6c7ccc8c9c(cc(Nc%10cccc%11c%10C(=O)c%10ccccc%10C%11=O)c(c3c56)c97)-c3ccccc3C8=O)C(=O)c3ccccc3-4)cccc21,/,/,/,/,73*,/
N#Cc1cc2c(nc1SCC(N)=O)CCCCC2,6,-2,-26,10,10,-12
COc1ccc(CCc2nc(-c3ccc(-n4cccc4)cc3)no2)cc1,-2,12,62*,-3,1,5
SMILES,Rev-RRE block,Mac1 fbg enh,CD11b adhes inh,sEH inh,Smad3 FoxH1 inh,sEH activator
NNC(=O)c1cccc(COc2ccc(Br)cc2)c1,/,-5,13,/,/,/
Nc1nc(Cc2ccccc2)nc(Cc2ccccc2)c1-c1ccccc1,/,/,/,/,5,/
O=S(=O)(N/N=C\c1cn(-c2ccccc2)nc1-c1ccccc1)c1ccccc1,3,/,/,-18,/,19
O=C(CSc1nc2cc(Cl)ccc2s1)c1cc2ccccc2o1,68*,-2,19,8,/,-6
O=[n+]1c2c(n([O-])c3cc(F)c(N4CCCC4)cc31)CCCC2,79*[fluorescence artefact?],-2,-9,12,13,-12
OCCCc1nc2n(n1)C(c1ccccc1)C=C(c1ccc(F)cc1)N2 (configuration not stated),34,/,/,15,6,-12
CC1=C(C(=O)Nc2ccccc2)C(c2ccco2)n2ncnc2N1 (configuration not stated),8,-4,-6,1,3,0
C=CCc1c(C)nc(C)nc1N/N=C/c1ccccc1O,41*,-1,-11,-5,-4,6
CN(C)c1ccc(/C=C/c2cc[n+](C)cc2)cc1,49*[fluorescence artefact?],0,6,-11,-14,8
O=C1CCCC2=C1C1(O)C(=O)c3ccccc3C1(O)O2 (configuration not stated),5,-1,-5,3,66*,-2
NC(=O)C/C=C/CC(N)=O,/,/,/,/,2,/
CC(CCC(=O)O)(c1cc(Br)c(O)c(Br)c1)c1cc(Br)c(O)c(Br)c1,/,/,/,/,44,/
N=C(N)c1ccc(N=Nc2c(O)ccc3c2[nH]c2ccccc23)cc1,/,/,/,/,102*,/
Cc1noc(C)c1COC(=O)c1cccnc1SCC(=O)Nc1ccc2c(c1)OCO2,11,1,-4,22,51*,-21
COc1ccccc1NS(=O)(=O)c1cc([N+](=O)[O-])ccc1N/N=C/c1c[nH]c2ccccc12,64*[fluorescence artefact?],-3,14,-5,/,3
C=CCn1c(=O)/c(=C/c2ccc(C)o2)s/c1=C(/C#N)C(=O)c1ccccc1,118*[fluorescence artefact?],-2,-12,9,-3,-10
CC[n+]1c(/C=C/Nc2ccccc2)oc2ccccc21,52*,0,7,2,/,0
CCOC(=O)N1CCC2(CC1)C(C#N)=C(N)Oc1c2c(C)nn1-c1cccc(Cl)c1,10,-10,88*,1,6,2
C[C@H](Br)C(=O)Nc1ccc(C(=O)O)c(O)c1,/,/,/,/,3,/
O=C(O)CC[C@@]1(c2ccccc2)NC(=O)NC1=O,/,/,/,/,-5,/
CCCN1CCCc2cc(CN)ccc21,46*,-2,10,-7,53*,9
Nc1nc(SCC2CCCCC2[N+](=O)[O-])c2[nH]cnc2n1 (configuration not stated),/,/,/,/,17,/
CCOC(=O)CC(=O)CSc1nc(-c2cccnc2)ccc1C#N,88*[fluorescence artefact?],-2,-18,6,35,-5
c1ccc2c(c1)CCCN2Cc1nnnn1CC1CCCO1 (configuration not stated),55*,-3,-15,16,-7,-16
O=C(O)c1ccncc1.O=C(O)c1ccncc1.[Cl][Pt]([Cl])([Cl])[Cl],/,/,/,/,72*,/
CCOc1ccc(S(=O)(=O)Nc2ccc(O)c(Sc3ncn[nH]3)c2)cc1,5,/,/,0,-4,0
Cc1cc(N2CCN(c3nc4ccccc4s3)CC2)n2ncnc2n1,6,-12,74*,5,-11,-5
COc1ccc(N=Cc2sc(O)c3ccccc23)cc1,129*[fluorescence artefact?],-4,2,18,/,-16
N[C@@H](Cc1cccnn1)C(=O)O,/,/,/,/,2,/

# Screening results deposited in PubChem BioAssay by several laboratories.
